Assay results taken from PubChem BioAssay.
Calls of active or inactive are those of the source.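 Rule for the calls, unless noted: active = visually confirmed hit in the image check and inhibition above 20%; inconclusive = visually confirmed hit but inhibition not above 20%; inactive = no visual hit in the image check.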

Experiments:
[1] = inhibitors of TNFa-induced NFkB p65 translocation, primary screen, imaging, HUVEC, MLSMR starter and 10KST1 sets (AID 438;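 active = inhibition above 20% together with a positive visual image hit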;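 note: compound added about 3h40 before a 20 min TNFalpha stimulation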;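 for inhibition: signal is the nuclear over cytoplasmic p65 intensity ratio per well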); conditions: HUVEC TNFa-induced p65 nuclear translocation; cell count: measured here: nuclei count (cytotoxicity indicator), at 2.08 µM; inhibition: at 2 µM, stronger effect = higher value, 0% TNFa-plus-vehicle, 100% no-TNFa wells
[2] = inhibitors of E-selectin induction by TNFa, primary screen, imaging, HUVEC, immunofluorescence, MLSMR starter and 10KST1 sets (AID 487); conditions: HUVEC TNFalpha-induced E-selectin immunofluorescence imaging, at 2 µM; inhibition: stronger effect = higher value; nuclei count: measured here: cell number, toxicity;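 for inhibition: signal is fraction of cell area covered by stained E-selectin grains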;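 for nuclei count: 100% = median nuclei count of all wells on the same plate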
[3] = DUSP6 inhibitors restoring Erk phosphorylation by chemical complementation, primary imaging in DUSP6-transfected HeLa (AID 609;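 active = compounds giving at least 50% inhibition in the cell-based MKP-3 phosphatase rescue imaging test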;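 for inhibition: phospho-Erk level distribution per well compared with pooled transfected vehicle control wells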); conditions: HeLa MKP-3 transfected, phospho-Erk imaging KS statistic, at 10 µM, cells stimulated with TPA for 15 min
[4] = molecular target: Dual specificity protein phosphatase 6 (Homo sapiens) (UniProt Q16828); assay: as above; conditions: HeLa MKP-3 transfected, phospho-Erk imaging KS statistic; at 10 µM; stronger effect = higher value; cells stimulated with TPA for 15 min
Sequence of Dual specificity protein phosphatase 6 (Homo sapiens) (Q16828 whole entry, looked up): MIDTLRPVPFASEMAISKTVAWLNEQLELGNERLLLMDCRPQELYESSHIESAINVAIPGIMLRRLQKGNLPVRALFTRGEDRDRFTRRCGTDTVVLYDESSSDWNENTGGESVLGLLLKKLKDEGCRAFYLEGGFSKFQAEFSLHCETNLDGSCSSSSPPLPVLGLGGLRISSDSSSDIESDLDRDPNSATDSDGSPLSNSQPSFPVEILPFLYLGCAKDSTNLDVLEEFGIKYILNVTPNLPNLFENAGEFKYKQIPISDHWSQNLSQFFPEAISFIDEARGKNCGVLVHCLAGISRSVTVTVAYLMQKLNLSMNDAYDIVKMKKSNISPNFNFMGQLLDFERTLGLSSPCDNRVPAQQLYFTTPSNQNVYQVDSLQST

[5] = molecular target: Voltage-gated potassium channel subunit beta-2 (Rattus norvegicus) (UniProt P62483); assay: KvBeta enzyme negative modulators, primary screen, biochemical, NADPH fluorescence (AID 622;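 active = fluorescence slope higher than the sample average by over 3 SD, cut at about -0.22 in these data, passing the limit was not always enough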;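 note: slope of raw intensity against log time taken from 70 to 1610 s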); conditions: recombinant KvBeta, 4-cyanobenzaldehyde reduction, at 10 µM, stronger effect = higher value
Sequence of Voltage-gated potassium channel subunit beta-2 (Rattus norvegicus) (P62483 whole entry, looked up): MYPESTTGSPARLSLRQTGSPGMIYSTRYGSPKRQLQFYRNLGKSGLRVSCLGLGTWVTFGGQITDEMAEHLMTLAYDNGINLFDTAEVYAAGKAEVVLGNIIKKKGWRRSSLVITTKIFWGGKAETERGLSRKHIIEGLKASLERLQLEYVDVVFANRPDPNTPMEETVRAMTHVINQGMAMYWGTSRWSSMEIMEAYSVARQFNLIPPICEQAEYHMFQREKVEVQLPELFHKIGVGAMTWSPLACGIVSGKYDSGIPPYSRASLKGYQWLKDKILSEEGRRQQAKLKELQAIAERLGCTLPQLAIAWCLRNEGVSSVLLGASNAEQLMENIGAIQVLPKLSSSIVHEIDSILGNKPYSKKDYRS

[6] = molecular target: Voltage-gated potassium channel subunit beta-2 (Rattus norvegicus) (UniProt P62483); assay: KvBeta positive modulators, primary screen, biochemical, NADPH fluorescence (AID 623;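 active = NADPH fluorescence slope more negative than the mean of all samples by about 3 SD, 99.7% confidence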;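 note: fluorescence intensity change per second fitted from 20 to 320 s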); conditions: Recombinant KvBeta, NADPH fluorescence decrease slope, 10 min; at 10 µM; stronger effect = lower value
[7] = molecular target: Alpha-2C adrenergic receptor (Homo sapiens) (UniProt P18825); assay: modulators of alpha2C/GIRK thallium flux, primary screen, cell-based, HEK293 alpha2C/GIRK1/2 (AID 624;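 active = fluorescence slope after compound addition differing from the mean of all screened samples at 99.7% confidence, in either direction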;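 note: slope of fluorescence ratio to pre-addition baseline per second over 15 to 24 s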); conditions: thallium flux BTC fluorescence, at 10 µM, actives lie on both sides
Sequence of Alpha-2C adrenergic receptor (Homo sapiens) (P18825 whole entry, looked up): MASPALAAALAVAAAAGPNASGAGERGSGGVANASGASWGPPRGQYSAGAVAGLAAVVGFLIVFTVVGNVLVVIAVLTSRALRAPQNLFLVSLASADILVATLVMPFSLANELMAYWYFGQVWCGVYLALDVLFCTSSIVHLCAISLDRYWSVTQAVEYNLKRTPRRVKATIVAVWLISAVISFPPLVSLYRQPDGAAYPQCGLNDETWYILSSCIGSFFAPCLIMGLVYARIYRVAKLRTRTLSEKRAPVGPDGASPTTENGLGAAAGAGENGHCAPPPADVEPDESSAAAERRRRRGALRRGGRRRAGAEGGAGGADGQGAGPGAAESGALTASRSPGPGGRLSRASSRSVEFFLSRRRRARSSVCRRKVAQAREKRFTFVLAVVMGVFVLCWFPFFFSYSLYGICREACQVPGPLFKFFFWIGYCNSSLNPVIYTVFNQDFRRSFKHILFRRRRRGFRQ

[8] = inhibitors of larval lipid processing in zebrafish, primary screen, whole organism, PED6 fluorescence, gall bladder and intestine (AID 686;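 active = a full or partial loss of lipid-probe fluorescence in the fish gall bladder, intestine or both, judged by eye; inactive = no fluorescence loss, or compound toxic to the fish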;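 note: larvae 5 to 7 days old with five fish per well; signal comes from phospholipase A2 cleavage of quenched PED6 carried via bile; overnight exposure to compound and PED6 before scoring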); conditions: Zebrafish larvae PED6 lipid processing, fluorescence scoring; screened at 20 µM (by protocol)
Outline: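 Also added: quenched phospholipase substrate PED6, 100 nM final, ingested by larvae; System: zebrafish larvae, 5-7 d; Quantity: 5 larvae per well; Compound: 20 µM single dose; Schedule: overnight compound and PED6 incubation; Read-out: visual per-well fluorescence inhibition score; Measured by: By-eye fluorescence microscopy; Medium: E3.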

[9] = inhibitors of Chlamydomonas gravitaxis, primary screen, whole organism, Chlamydomonas reinhardtii, WT vs cilia-less mutant, absorbance, 96-well (AID 463189;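 active = inhibition at or above 50% relative to wild type and mutant plate controls; inactive = inhibition below 50%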;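 note: 0% = wild type cc124 cells in DMSO and 100% = ciliumless bld1 mutant cells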); conditions: OD600 absorbance, 2 days, at 10 µM, stronger effect = higher value
[10] = measured here: cell density z-score
[11] = measured here: nuclear c-Myc green intensity z-score
[12] = measured here: nuclear pErk red intensity z-score, stronger effect = higher value

Structure (SMILES)	cell count [1]	inhibition [1]	inhibition [2]	nuclei count [2] [%]	z-score [3, 10]	z-score [3, 11]	z-score [3, 12]	inhibition [4]	fluorescence slope [5]	NADPH fluorescence slope [6]	slope [7]	outcome [8]	inhibition [9]
CCOC(=O)C1CCCN(c2nc3ccccc3nc2C(C#N)C(=O)OCCOC)C1 (centres undefined)	542	-14.7% (inactive)	-102% (inactive)	160	0.574	2.29	-0.983	4.72% (inactive)	-0.48 (inactive)	-4.8e-05 (inactive)	0.0042 (inactive)	active; weak signal in gallbladder and intestine	6.3% (inactive)
COc1cccc(OC)c1-c1nn2c(-c3ccccc3Cl)nnc2s1	611	-4.2% (inactive)	-50.2% (inactive)	159	1.55	-0.0979	-0.298	-6.06% (inactive)	-0.444 (inactive)	-0.000105 (inactive)	0.00355 (inactive)	inactive	101% (active)
N#Cc1c(-c2ccco2)cc(C2CC2)nc1N	528	-3.5% (inactive)	-51.8% (inactive)	107	-1.1	-0.229	-0.103	-1.12% (inactive)	-0.43 (inactive)	-0.00027 (inactive)	0.00359 (inactive)	inactive	-5.69% (inactive)
CC(C)c1cc(NCCCN2CCOCC2)n2c(nc3ccccc32)c1C#N	548	-21.3% (inactive)	-6.2% (inactive)	155	1.24	-0.267	-1.5	6.51% (inactive)	-0.342 (inactive)	-1.7e-06 (inactive)	0.00382 (inactive)	inactive	5.12% (inactive)
C=CCn1c(=S)[nH]c2nc3c(cc2c1=O)CCCC3	546	-1% (inactive)	-44.7% (inactive)	112	-0.436	2.14	0.929	-7.28% (inactive)	-0.428 (inactive)	4.7e-06 (inactive)	0.0129 (inactive)	inactive	-0.142% (inactive)
Cc1cc(C)n(C(=O)CNC(=O)CCc2ccccc2)n1	562	-0.6% (inactive)	62.6% (inactive)	151	1.03	-0.553	-0.0899	-1.75% (inactive)	-0.411 (inactive)	-2.5e-05 (inactive)	0.00565 (inactive)	inactive	-9.43% (inactive)
Cc1cccc(N)c1SC1CCCCC1O (centres undefined)	420	-5.2% (inactive)	-79.6% (inactive)	131	0.781	-1.44	-1.09	23.9% (inactive)	-0.46 (inactive)	-2.2e-05 (inactive)	0.00629 (inactive)	inactive	15% (inactive)
CCN(CC)C(=O)CSC1=C(C#N)C(c2cccs2)C=C(C)N1 (centres undefined)	685	-20% (inactive)	-137% (inactive)	171	-0.342	-0.599	1.19	-10.6% (inactive)	-0.405 (inactive)	-4.9e-05 (inactive)	0.00539 (inactive)	inactive	-1.96% (inactive)
O=C(C1=C(O)C(=O)N(CCCN2CCOCC2)C1c1ccccn1)c1cccs1 (centres undefined)	506	-11.2% (inactive)	-117% (inactive)	136	-1.2	-0.158	2.08	-3.5% (inactive)	-0.495 (inactive)	-5.5e-05 (inactive)	0.00674 (inactive)	inactive	-6.32% (inactive)
CC(C)OC(=O)[C@H]1[C@H](c2ccc(Cl)cc2)[C@@](C#N)(C(N)=O)[C@@H]2C=CC(C(N)=O)=CN21	523	-4.9% (inactive)	-24% (inactive)	155	0.333	0.745	-0.843	2.46% (inactive)	-0.335 (inactive)	1.2e-05 (inactive)	0.00427 (inactive)	inactive	6.97% (inactive)
S=c1[nH]nc(-c2ccco2)n1Cc1ccccc1	367	-8.2% (inactive)	-105% (inactive)	110	-1.5	1.31	-1.88	11.9% (inactive)	-0.477 (inactive)	-0.000234 (inactive)	0.00534 (inactive)	inactive	-18.5% (inactive)
CCOC(=O)c1ccc(NC(=O)Cn2nnc3ccccc32)cc1	333	-8.2% (inactive)	-17.3% (inactive)	84.8	0.667	0.595	-0.72	7.48% (inactive)	-0.538 (inactive)	-0.000163 (inactive)	0.0051 (inactive)	inactive	37.7% (inactive)
COc1cc(C)nc(Oc2ccc(=O)n(C)n2)n1	616	-10.3% (inactive)	13.1% (inactive)	188	0.099	-0.292	0.697	-8.95% (inactive)	-0.38 (inactive)	-2.2e-05 (inactive)	0.00541 (inactive)	inactive	3.29% (inactive)
